Measurements reported in ChEMBL document CHEMBL1649090, “Discovery of (7R)-14-cyclohexyl-7-{[2-(dimethylamino)ethyl](methyl) amino}-7,8-dihydro-6H-indolo[1,2-e][1,5]benzoxazocine-11-carboxylic acid (MK-3281), a potent and orally bioavailable finger-loop inhibitor of the hepatitis C virus NS5B polymerase” (J Med Chem, 2011).

How the values were obtained:
Hepatitis C virus [1] = experiment: Antiviral activity against HCV2b; type: functional, organism-based, Hepacivirus hominis; details: genotype 2b
[2] = Intrinsic clearance in dog liver microsomes assessed per mg of protein presence of UDPGA; type: ADME, Canis lupus familiaris, Microsome
Hepatitis C virus [3] = experiment: Inhibition of HCV1b NS5B delta21 polymerase after 1 hr; type: single protein, Hepatitis C virus subtype 1b
Method in brief: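 Enzyme inhibition IC50 measured on genotype 1b HCV NS5B polymerase truncated by 21 C-terminal residues (ΔC21).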

[4] = Cmax in Sprague-Dawley rat at 3 mg/kg, iv and 3 mg/kg, po; type: ADME, organism-based; details: in vivo
Method in brief: (§1)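 Single-dose PK of the bis-HCl salt, n = 3 per species (dog po n = 2). Intravenous doses: rat 3, dog 1, rhesus 2 mg/kg, in DMSO/PEG400/water 20%/60%/20%. Oral doses: rat 3, dog 2, rhesus 4 mg/kg, in PEG400 for rat and dog and PEG400/water 70%/30% for rhesus.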

[5] = Intrinsic clearance in human liver microsomes assessed per mg of protein presence of UDPGA; type: ADME, Microsome
Hepatitis C virus [6] = experiment: Antiviral activity against HCV1b infected in human Huh-7 cells assessed as inhibition of viral RNA replication after 96 hrs by ELISA assay in presence of 10% fetal calf serum; type: functional, organism-based, Hepacivirus hominis; details: genotype 1b, Huh-7, 96 h
[7] = Intrinsic clearance in rat liver microsomes assessed per mg of protein; type: ADME, Microsome
[8] = Volume of distribution at steady state in dog at 1 mg/kg, iv and 2 mg/kg, po; type: ADME, organism-based, Canis lupus familiaris; details: in vivo, read-out: Vdss
Method in brief: (§2)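 Single iv and single oral doses, given as the bis-HCl salt, in rat, dog and rhesus, n = 3 per species (dog oral n = 2). The iv vehicle was DMSO/PEG400/water 20%/60%/20%. Oral vehicle was PEG400 for rat and dog and PEG400/water 70%/30% for rhesus. Values are mean ± SD.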

Hepatitis C virus [9] = experiment: Antiviral activity against HCV1b infected in humanized uPA+/+-SCID mouse assessed as reduction of viremia at 50 mg/kg, ip bid for 4 days; type: functional, Hepacivirus hominis; details: route intraperitoneal
Method in brief: (§3)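 Three chimeric uPA+/+-SCID mice with human hepatocytes, infected with genotype 1b HCV, received the dose intraperitoneally twice daily for 4 days in PEG400/water 30%/70%. Three vehicle-only mice were dosed for four days as controls. Plasma HCV RNA change is reported per animal and as mean, in log10 (lower limit 315 IU/mL). Follow-up ran to day 21. Plasma trough drug was measured 12 h after the last dose.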

[10] = Plasma concentration in HCV1b infected humanized uPA+/+-SCID mouse at 50 mg/kg, ip bid for 4 days measured 12 hrs after last post dose; type: ADME, organism-based; parameters: dose 50 mg/kg, route intraperitoneal
Method in brief: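 Three humanized uPA+/+-SCID mice infected with genotype 1b HCV received 10 or 50 mg/kg ip twice daily for 4 days, in PEG400/water 30%/70%. Trough plasma concentration was taken 12 h after the last dose.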

[11] = Oral bioavailability in rhesus monkey at 4 mg/kg; type: ADME, organism-based, Macaca mulatta; details: in vivo; method in brief: as §1
Hepatitis C virus [12] = experiment: Antiviral activity against HCV1b BK; type: functional, organism-based, Hepacivirus hominis; details: genotype 1b BK
Hepatitis C virus [13] = experiment: Antiviral activity against HCV1b infected in humanized uPA+/+-SCID mouse assessed as reduction of plasma viral RNA level at 50 mg/kg, ip bid for 4 days; type: functional, Hepacivirus hominis; details: route intraperitoneal; method in brief: as §3
Cytochrome P450 2C9 = Cytochrome P450 2C9 (Homo sapiens, UniProt P11712); experiment: Inhibition of CYP2C9 up to 50 uM; type: ADME
Mus musculus [14] = experiment: Toxicity in SCID mouse assessed as mortality at 50 mg/kg, ip bid for 5 days; type: organism-based; parameters: dose 50 mg/kg, route intraperitoneal; details: in vivo, 120 h
[15] = target: Macrophage metalloelastase (Homo sapiens, UniProt P39900); experiment: Inhibition of MMP12
[16] = Terminal half life in rhesus monkey at 2 mg/kg, iv and 4 mg/kg, po; type: ADME, organism-based, Macaca mulatta; details: in vivo; method in brief: as §2
[17] = AUC in Sprague-Dawley rat at 3 mg/kg, po; type: ADME, organism-based; parameters: dose 3 mg/kg, route oral; details: plasma
Method in brief: (§4)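 Single-dose rat PK with the compound given as its TFA salt to Sprague-Dawley rats (n = 3) in DMSO/PEG400/water 20%/60%/20%. Dosing was 3 mg/kg iv and 3 mg/kg po.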

Hepatitis C virus [18] = experiment: Antiviral activity against HCV1a; type: functional, organism-based, Hepacivirus hominis; details: subtype 1a
Cytochrome P450 2D6 = Cytochrome P450 2D6 (Homo sapiens, UniProt P10635); experiment: Inhibition of CYP2D6 up to 50 uM; type: ADME
[19] = Cmax in rhesus monkey at 2 mg/kg, iv and 4 mg/kg, po; type: ADME, organism-based, Macaca mulatta; details: in vivo; method in brief: as §1
[20] = Oral bioavailability in Sprague-Dawley rat at 3 mg/kg; type: ADME, organism-based; details: in vivo; method in brief: as §4
Mus musculus [21] = experiment: Toxicity in SCID mouse assessed as change in body weight at 50 mg/kg, ip bid for 5 days; type: organism-based; parameters: dose 50 mg/kg, route intraperitoneal; details: in vivo, 120 h
Method in brief: (§5)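 Non-infected SCID mice (n = 3) received 50 mg/kg by intraperitoneal injection twice daily for five consecutive days, as a tolerability run before the infected-mouse study. Body and organ weights were checked for gross changes. Plasma compound levels were measured 12 h after the last dose.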

[22] = Intrinsic clearance in rat liver microsomes assessed per mg of protein in presence of UDPGA; type: ADME, Microsome
[23] = Plasma protein binding in monkey; type: ADME, cell-free, Macaca mulatta; details: rhesus monkey, read-out: PPB (converted)
[24] = Volume of distribution at steady state in Sprague-Dawley rat at 3 mg/kg, iv and 3 mg/kg, po; type: ADME, organism-based; details: in vivo, read-out: Vdss; method in brief: as §2
[25] = Cmax in dog at 1 mg/kg, iv and 2 mg/kg, po; type: ADME, organism-based, Canis lupus familiaris; details: in vivo; method in brief: as §1
Hepatitis C virus [26] = experiment: Antiviral activity against HCV2a; type: functional, organism-based, Hepacivirus hominis; details: genotype 2a
[27] = Plasma protein binding in rat; type: ADME, cell-free; details: read-out: PPB (converted)
Mus musculus [28] = experiment: Toxicity in SCID mouse assessed as change in organ weight at 50 mg/kg, ip bid for 5 days; type: organism-based; parameters: dose 50 mg/kg, route intraperitoneal; details: in vivo, 120 h; method in brief: as §5
[29] = Clearance in dog at 1 mg/kg, iv and 2 mg/kg, po; type: ADME, organism-based, Canis lupus familiaris; details: in vivo; method in brief: as §1
Hepatitis C virus [30] = experiment: Antiviral activity against HCV1b infected in humanized uPA+/+-SCID mouse assessed as reduction of plasma viral RNA level at 10 mg/kg, ip bid for 4 days; type: functional, Hepacivirus hominis; details: route intraperitoneal
Method in brief: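 Chimeric uPA+/+-SCID mice with human hepatocytes, infected with genotype 1b HCV, were dosed twice daily. The drop in plasma HCV RNA is given as mean log10. Plasma drug concentration was measured 12 h after the last dose.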

Hepatitis C virus [31] = experiment: Antiviral activity against HCV3a; type: functional, organism-based, Hepacivirus hominis; details: genotype 3a
Hepatitis C virus [32] = experiment: Antiviral activity against HCV1b infected in human Huh-7 cells assessed as inhibition of viral RNA replication after 96 hrs by ELISA assay in presence of 50% normal human serum; type: functional, organism-based, Hepacivirus hominis; details: genotype 1b, Huh-7, 96 h
[33] = Terminal half life in dog at 1 mg/kg, iv and 2 mg/kg, po; type: ADME, organism-based, Canis lupus familiaris; details: in vivo; method in brief: as §2
[34] = AUC in dog at 2 mg/kg, po; type: ADME, organism-based, Canis lupus familiaris; parameters: dose 2 mg/kg, route oral; details: plasma; method in brief: as §1
[35] = Oral bioavailability in dog at 2 mg/kg, po; type: ADME, organism-based, Canis lupus familiaris; details: in vivo; method in brief: as §1
[36] = Clearance in rhesus monkey at 2 mg/kg, iv and 4 mg/kg, po; type: ADME, organism-based, Macaca mulatta; details: in vivo; method in brief: as §1
Cytochrome P450 3A4 = Cytochrome P450 3A4 (Homo sapiens, UniProt P08684); experiment: Inhibition of CYP3A4 up to 50 uM; type: ADME
[37] = Clearance in Sprague-Dawley rat at 3 mg/kg, iv and 3 mg/kg, po; type: ADME, organism-based; details: in vivo; method in brief: as §1
[38] = Plasma protein binding in human; type: ADME, cell-free; details: read-out: PPB (converted)

Chain of Cytochrome P450 2C9 (P11712 whole entry): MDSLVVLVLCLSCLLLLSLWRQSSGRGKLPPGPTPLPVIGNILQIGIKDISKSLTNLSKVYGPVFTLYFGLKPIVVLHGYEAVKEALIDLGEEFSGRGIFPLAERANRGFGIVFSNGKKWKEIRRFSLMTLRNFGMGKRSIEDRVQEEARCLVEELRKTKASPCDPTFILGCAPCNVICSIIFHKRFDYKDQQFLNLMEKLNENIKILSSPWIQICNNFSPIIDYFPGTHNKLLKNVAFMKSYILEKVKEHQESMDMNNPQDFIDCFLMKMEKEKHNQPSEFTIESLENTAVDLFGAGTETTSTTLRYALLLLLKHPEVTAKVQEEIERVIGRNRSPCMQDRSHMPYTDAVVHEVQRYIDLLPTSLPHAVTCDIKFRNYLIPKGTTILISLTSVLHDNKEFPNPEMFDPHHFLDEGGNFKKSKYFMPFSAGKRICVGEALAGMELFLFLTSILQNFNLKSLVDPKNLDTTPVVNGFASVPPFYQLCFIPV
Chain of Cytochrome P450 3A4 (P08684 whole entry): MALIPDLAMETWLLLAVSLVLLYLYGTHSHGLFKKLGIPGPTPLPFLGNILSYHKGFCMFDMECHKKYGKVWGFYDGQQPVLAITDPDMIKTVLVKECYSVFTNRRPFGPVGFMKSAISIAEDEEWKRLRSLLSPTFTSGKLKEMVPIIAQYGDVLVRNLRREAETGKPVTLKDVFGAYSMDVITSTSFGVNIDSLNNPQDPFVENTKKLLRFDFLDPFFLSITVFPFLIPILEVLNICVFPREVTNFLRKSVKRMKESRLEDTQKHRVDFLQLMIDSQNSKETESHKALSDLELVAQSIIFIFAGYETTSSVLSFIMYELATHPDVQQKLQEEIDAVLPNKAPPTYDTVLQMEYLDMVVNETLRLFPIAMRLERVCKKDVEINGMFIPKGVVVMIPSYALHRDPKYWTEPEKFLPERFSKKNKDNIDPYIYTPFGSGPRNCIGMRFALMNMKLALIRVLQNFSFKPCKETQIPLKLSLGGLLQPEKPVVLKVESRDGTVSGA
Chain of Macrophage metalloelastase (P39900 whole entry): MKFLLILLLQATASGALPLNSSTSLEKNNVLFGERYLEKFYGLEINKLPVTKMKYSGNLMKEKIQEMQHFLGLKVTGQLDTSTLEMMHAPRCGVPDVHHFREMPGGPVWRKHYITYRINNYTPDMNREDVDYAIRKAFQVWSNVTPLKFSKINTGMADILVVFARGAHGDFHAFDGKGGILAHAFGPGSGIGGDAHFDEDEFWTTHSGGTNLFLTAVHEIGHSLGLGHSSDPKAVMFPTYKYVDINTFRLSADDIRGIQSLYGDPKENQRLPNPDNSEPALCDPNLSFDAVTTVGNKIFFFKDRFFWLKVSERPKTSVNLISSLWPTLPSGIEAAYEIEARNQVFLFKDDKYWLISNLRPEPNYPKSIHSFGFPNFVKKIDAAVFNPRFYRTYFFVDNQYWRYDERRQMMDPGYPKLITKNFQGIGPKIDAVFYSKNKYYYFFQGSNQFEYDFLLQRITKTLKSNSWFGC
Chain of Cytochrome P450 2D6 (P10635 whole entry): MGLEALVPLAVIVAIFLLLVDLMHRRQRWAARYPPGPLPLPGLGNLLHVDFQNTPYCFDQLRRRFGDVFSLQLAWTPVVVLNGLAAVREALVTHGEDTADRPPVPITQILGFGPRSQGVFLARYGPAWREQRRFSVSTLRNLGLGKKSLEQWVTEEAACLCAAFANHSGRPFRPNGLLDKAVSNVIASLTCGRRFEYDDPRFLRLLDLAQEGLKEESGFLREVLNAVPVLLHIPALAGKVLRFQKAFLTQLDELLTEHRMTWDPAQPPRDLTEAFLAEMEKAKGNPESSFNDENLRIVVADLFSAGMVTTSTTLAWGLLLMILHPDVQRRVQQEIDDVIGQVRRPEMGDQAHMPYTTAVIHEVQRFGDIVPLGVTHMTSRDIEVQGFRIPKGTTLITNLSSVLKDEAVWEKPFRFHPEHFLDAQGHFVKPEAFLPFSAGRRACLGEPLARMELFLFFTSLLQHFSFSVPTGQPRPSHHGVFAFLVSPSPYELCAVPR

`CN(C)CCN(C)[C@H]1COc2ccccc2-c2c(C3CCCCC3)c3ccc(C(=O)O)cc3n2C1` [MK-3281] gave an EC50 (Hepatitis C virus [1]) of 1830 nM, a microsomal CLint [2] of less than 4 µL/min/mg and an IC50 (Hepatitis C virus [3]) of 6 nM. The Cmax [4] was 500 nM, the microsomal CLint [5] was less than 4 µL/min/mg and the EC50 (Hepatitis C virus [6]) was 38 nM. For the same compound, the microsomal CLint [7] was 7 µL/min/mg, the Vd [8] was 2.6 L/kg and the “fold change (FC)” value (Hepatitis C virus [9]) was -3.94. The concentration at 12 h [10] was 2600 nM, the bioavailability [11] was 35% and the EC50 (Hepatitis C virus [12]) was 9 nM. The “fold change (FC)” value (Hepatitis C virus [13]) was 3.13, the “inhibition (INH)” value (Cytochrome P450 2C9) was “Not Active” and the Activity (Mus musculus [14]) was “Non-toxic”. It also gave an IC50 [15] of 8300 nM, a half-life [16] of 5.7 h and an AUC [17] of 2.4 µM·h. For the same compound, the EC50 (Hepatitis C virus [18]) was 28 nM, the “inhibition (INH)” value (Cytochrome P450 2D6) was “Not Active” and the Cmax [19] was 800 nM. The bioavailability [20] was 49%, the Activity (Mus musculus [21]) was “Non-toxic” and the microsomal CLint [22] was less than 4 µL/min/mg. For the same compound, the fraction unbound [23] was 0.074, the Vd [24] was 3.7 L/kg and the Cmax [25] was 1000 nM. For the same compound, the EC50 (Hepatitis C virus [26]) was 2020 nM, the fraction unbound [27] was 0.03 and the Activity (Mus musculus [28]) was “Non-toxic”. The clearance [29] was 7 mL/min/kg, the “fold change (FC)” value (Hepatitis C virus [30]) was 1.4 and the EC50 (Hepatitis C virus [31]) was 37 nM. It also gave an EC50 (Hepatitis C virus [32]) of 110 nM, a half-life [33] of 6.1 h and an AUC [34] of 8.6 µM·h. The bioavailability [35] was 78%, the clearance [36] was 7 mL/min/kg and the “inhibition (INH)” value (Cytochrome P450 3A4) was “Not Active”. It also gave a clearance [37] of 22 mL/min/kg and a fraction unbound [38] of 0.031.
